# Published values of several laboratories.
# Compare with care: the assays were run in different laboratories.
# Cell line: HeLa
# Effect on: cell growth or viability
SMILES,technique,time,IC50
COC(=O)CN=c1scc(-c2ccccc2)n1-c1ccccc1[N+](=O)[O-],MTT,,6.02 µM
CC(=O)O[C@H](C)C(=O)CCCCC[C@@H]1NC(=O)[C@H]2CCCN2C(=O)[C@H](Cc2ccccc2)NC(=O)C(C)(C)NC1=O,XTT,,0.119 µM
C(C#CCC1CCCCC1)#CCC1CCCCC1,MTT,24 h,117 µg/mL
CCOc1cc(OCC)cc(C(=O)O[C@@H]2CN3Cc4c(cc5c(c4OC)OCO5)[C@@]24C=C[C@H](OC)C[C@@H]34)c1,WST-1,48 h,5 µM
COc1cccc2c1C(=O)c1c(O)c3c(c(O)c1C2=O)C[C@@](O)(C(=O)CO)C[C@@H]3O[C@H]1C[C@H](N)[C@H](O)[C@H](C)O1,MTT,24 h,1.71 µg/mL
O=C(Cn1ccnc1[N+](=O)[O-])NCc1ccccc1,,,> 380 µM
COc1cccc2c1C(=O)c1c(O)c3c(c(O)c1C2=O)C[C@@](O)(C(=O)CO)C[C@@H]3O[C@H]1C[C@H](N)[C@H](O)[C@H](C)O1,MTT,48 h,0.18 µM
CN(C)CCCOc1cc(NC(=O)c2cccc(C(=O)Nc3cc(OCCCN(C)C)c4ccccc4n3)n2)nc2ccccc12,ATP luminescence,72 h,3 µM
COc1cccc(Oc2ccccc2NC(=O)CNC(=O)c2c(C)cc(C)cc2C)c1,,,6.5 µM
CC1(C)SC2C(NC(=O)C(NC(=O)C3=C(O)CN(c4ccccc4)C3=O)c3ccccc3)C(=O)N2C1C(=O)O (centres unmarked),ATP luminescence,48 h,87 µg/mL
NCCOc1cc(C(=O)Nc2cc(OCCN3CCCC3)c3ccccc3n2)nc(C(=O)Nc2cc(OCCN3CCCC3)c3ccccc3n2)c1,ATP luminescence,72 h,0.3 µM
CC1(C)SC2C(NC(=O)C(NC(=O)C3=C(O)C(c4ccccc4)NC3=O)c3ccccc3)C(=O)N2C1C(=O)O (centres unmarked),ATP luminescence,48 h,47.6 µg/mL
O=C(Nc1cc(OCCN2CCCC2)c2ccccc2n1)c1cc(OCc2ccc(F)cc2)cc(C(=O)Nc2cc(OCCN3CCCC3)c3ccccc3n2)n1,ATP luminescence,72 h,13 µM
Clc1ccnc2c1ccc1c(Cl)ccnc12,MTT,48 h,> 50 µM
C=CCNC1=C2C[C@@H](C)C[C@H](OC)[C@H](O)[C@@H](C)/C=C(\C)[C@H](OC(N)=O)[C@@H](OC)/C=C\C=C(/C)C(=O)NC(=CC1=O)C2=O,MTT,,0.159 µM
COc1cc(OC)c2c(=O)cc(-c3ccc(N(C)C)cc3)oc2c1,MTT,48 h,55.7 µM
COc1cccc(C(=O)c2cc3c(-c4ccccc4)c(O)ccc3o2)c1,,,27 µM
COc1cc(C)c(-c2c(C)cc(OC)c3c(=O)cc(-c4ccc(Br)cc4)oc23)c2oc(-c3ccc(Br)cc3)cc(=O)c12,MTT,48 h,35.8 µM
Brc1ccc(C#CC#Cc2ccc(Br)cc2)cc1,MTT,24 h,16.3 µg/mL
COc1cc(OC)c2c(=O)cc(-c3ccccc3Br)oc2c1,MTT,48 h,> 100 µM
CC(=O)c1ccc(-c2cccc(NC(=O)CCc3cccc4c3B(O)OC4)c2)cc1,ATP luminescence,,1.27 µM
COc1cc(C)cc2oc(-c3ccccc3Br)cc(=O)c12,MTT,48 h,76.3 µM
CC(=O)O[C@H]1C(=O)[C@@]2(C)[C@H]([C@H](OC(=O)c3ccccc3)[C@]3(O)C[C@H](OC(=O)[C@H](O)[C@@H](NC(=O)c4ccccc4)c4ccccc4)C(C)=C1C3(C)C)[C@]1(OC(C)=O)CO[C@@H]1C[C@@H]2O,MTT,72 h,< 2 µM
